High-throughput results: PubChem, Johns Hopkins Ion Channel Center
Hits are enriched below; roughly 3.7% of the tested compounds scored in any of these assays.
Kir21 block: inhibitors of mouse Kir2.1 inward-rectifier potassium channel | AID 1672 | actives 0.85% (n = 310,000) | B-score at 10 µM | HEK293-Kir2.1, FluxOR thallium flux fluorescence; hits give low values | P35561;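 active = fluorescence ratio B-score at or below minus 3 SD of library scores, with starting-brightness B-score within 2 SD, cut at about -4.2 in these data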;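 also: channel flux triggered by added potassium and thallium sulfate stimulus; B-score of peak minus minimum fluorescence over baseline after thallium stimulus; more negative B-score means stronger Kir2.1 block with less thallium influx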
hERG rescue: shields human hERG channel from block by proarrhythmic agents; Q12809; CHO-hERG, FluxOR thallium flux, dofetilide IC70 present; activation (rescue from dofetilide block), less the hit threshold, % at 10 µM; actives 0.51% (n = 310,000); AID 1511;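 active = activation above the mean of controls blocked by dofetilide plus 5 SD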;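 also: thallium influx through hERG after potassium depolarization seen as dye fluorescence rise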
KCNK9 inh: blocks the human KCNK9 two-pore domain potassium channel; Q9NPC2; HEK293 KCNK9, FluxOR thallium flux fluorescence; hits give low values; AID 488922; B-score at 10 µM; actives 1.2% (n = 310,000);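 active = ratio B-score over 3 SD below the library mean, with starting fluorescence within 5 SD of its mean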;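 also: negative B-score means less thallium flux so channel inhibition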
KCNQ1 act: potentiators or activators of human KCNQ1 potassium channel | actives 0.35% (n = 310,000) | CHO-K1 KCNQ1, thallium flux FluxOR fluorescence; hits give high values | B-score at 10 µM | P51787;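 active = fluorescence ratio B-score, a plate-corrected score, at least three library SD, with initial intensity B-score within 5 SD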
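Assay system: stable KCNQ1 CHO-K1 line; medium: assay buffer, equal DMSO in all wells; timing: 90 min dye loading and 20 min compound exposure, both at room temperature; technique: kinetic FluxOR thallium fluorescence, 10-s 1-Hz baseline, 110-s post-stimulus read; read-out basis: B score of baseline-normalized fluorescence ratio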
KCNQ1 block: human KCNQ1 channel inhibition | B-score at 10 µM | actives 1.3% (n = 310,000) | CHO-K1 KCNQ1, FluxOR thallium flux fluorescence; hits give high values | P51787;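 active = compounds whose thallium flux B-score, printed positive for inhibition, exceeds three library SD while starting fluorescence stays within three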;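 also: channel opened by potassium depolarization with thallium stimulus after 20 min compound exposure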
KCNK3 block: human KCNK3 channel inhibition, primary screen; O14649; CHO-KCNK3 thallium flux, FluxOR fluorescence; hits give low values; B-score at 10 µM; actives 0.84% (n = 340,000); AID 602410;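 active = B-score under library mean minus 4 SD, starting fluorescence ratio at most library mean plus 5 SD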;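 also: more negative B-score means stronger inhibition of thallium flux through KCNK3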
Target sequence (O14649 whole entry, looked up): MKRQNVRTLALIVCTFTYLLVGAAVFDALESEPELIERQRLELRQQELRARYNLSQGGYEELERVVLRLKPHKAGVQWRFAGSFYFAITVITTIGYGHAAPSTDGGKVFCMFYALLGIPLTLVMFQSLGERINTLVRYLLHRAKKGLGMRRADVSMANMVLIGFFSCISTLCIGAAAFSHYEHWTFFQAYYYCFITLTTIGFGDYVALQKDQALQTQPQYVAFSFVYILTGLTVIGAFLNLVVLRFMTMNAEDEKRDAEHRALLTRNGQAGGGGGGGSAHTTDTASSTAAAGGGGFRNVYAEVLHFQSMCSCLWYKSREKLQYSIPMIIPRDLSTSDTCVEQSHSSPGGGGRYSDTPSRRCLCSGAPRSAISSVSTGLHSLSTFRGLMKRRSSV
KCNK9 block conf: confirmation of human KCNK9 potassium channel inhibitors; shares compounds with KCNK9 inh; inhibition, % at 10 µM; AID 492992; actives 43% (n = 4,900); HEK293 KCNK9 cells, FluxOR thallium flux fluorescence;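 active = thallium signal inhibited by more than 5 SD of the compound-free buffer control wells, on both duplicate plates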;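 also: 0% = assay buffer control wells without compound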
Kir2-1 spec: tests whether KCNK9 modulators also affect mouse Kir2.1; Kir2.1 cells, FluxOR thallium flux fluorescence; inhibition, % at 10 µM; actives 4% (n = 4,900); shares compounds with KCNK9 inh;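 active = thallium signal drop more than 5 SD beyond the mean of the no-compound control wells, seen in both duplicate plates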;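 also: signal is fluorescence rise after thallium addition divided by baseline fluorescence; plate controls were assay buffer only for no effect and full block by chlorpromazine control for full effect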
HEK293 Tl ctr: second check of KCNK9 modulator effects in non-induced HEK293 cells. actives 40% (n = 4,900). inhibition, % at 10 µM. FluxOR thallium flux. shares compounds with KCNK9 inh;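 active = thallium signal drop beyond 5 SD of the untreated control mean, on both duplicate plates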;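 also: plate controls were buffer only IC0 wells for no effect and SID17386958 at its maximal inhibitory level for full effect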
* hit, by the source's call; i = inactive; / = no result given.

SMILES | Kir21 block | hERG rescue | KCNK9 inh | KCNQ1 act | KCNQ1 block | KCNK3 block | KCNK9 block conf | Kir2-1 spec | HEK293 Tl ctr
O=C(COC(=O)Cc1n[nH]c(=O)c2ccccc12)Nc1c(Br)cc([N+](=O)[O-])cc1Br | / | / | / | / | / | i | / | / | /
O=C(Nc1ccccc1)Nc1sccc1-c1nc2ccccc2s1 | -0.16 | -10 | i | i | i | i | / | / | /
Cc1ccc(C(c2nnnn2C2CCCC2)N2c3ccccc3CC2C)cc1 (centres undefined) | -0.1 | -14 | -11* | i | 7* | i | 70%* | i | 50%*
COc1ccc(C(=O)N2CCN(c3cccc(C)c3C)CC2)cc1S(=O)(=O)NC1CC1 | / | / | / | / | / | i | / | / | /
CC(C)Cc1nnc(NC(=O)C2CCCC2)s1 | 1.4 | -4 | i | i | i | i | / | / | /
O=C(O)C1CCN(S(=O)(=O)c2ccc(N3CCOCC3)c([N+](=O)[O-])c2)CC1 | 0.76 | -1 | i | i | i | i | / | / | /
CC(=O)Nc1ccc(SCC(=O)c2cc(C)n(Cc3cccs3)c2C)cc1 | 1.3 | -4 | i | i | i | i | / | / | /
CN1CCN(C(=O)c2cc(COc3c(F)cccc3F)on2)CC1c1ccccc1 (centres undefined) | -0.52 | -8 | i | i | i | i | i | i | i
CC1CC(C)CN(C(=O)c2ccc3c(c2)N(Cc2ccccc2)CCS3)C1 (centres undefined) | -1.5 | -7 | -8.2* | i | i | -12* | 51%* | i | 34%*
CN(C)C(C)(C)C#CCCCCC#CC(C)(C)N(C)C | / | / | / | / | / | i | / | / | /
Cc1sc2nc(C(C)C)nc(SCC(=O)N3CCN(C(=O)c4ccco4)CC3)c2c1C | -0.21 | -2 | i | i | i | i | / | / | /
CCc1ccc(C(=O)c2cnc3ccc(OC)cc3c2N2CCN(CC)CC2)cc1 | -1 | -13 | i | i | i | i | i | i | i
O=S(=O)(NCc1ccccc1)c1ccc(Br)s1 | -2 | -4 | i | i | i | i | / | / | /
CCCCN(C)C(=O)c1cccc(OC2CCN(CC(C)(C)C)CC2)c1 | 0.01 | -4 | -12* | i | i | i | i | i | i
CCN(CC)S(=O)(=O)c1ccc2c(c1)nc(SC(C)C(=O)NCC1CCCO1)n2CC (centres undefined) | 0.39 | -11 | i | i | i | i | i | i | i
COc1cc(CN2CCN(Cc3ccccc3C(F)(F)F)CC2)cc(OC)c1OC | 0.04 | -7 | i | i | i | i | i | i | i
CC(C(=O)N1CCc2ccccc21)N1CCN(S(=O)(=O)c2ccc3c(c2)OCCCO3)CC1 (centres undefined) | / | / | / | / | / | i | / | / | /
CN(C)C1(CNC(=O)C2CCC(=O)N(CCc3ccc(Cl)cc3)C2)CCCCC1 (centres undefined) | -0.65 | -1 | i | i | i | i | / | / | /
Cc1ccc2c(c1)C1CN(C)CCC1N2C(=O)c1cccc(S(=O)(=O)N(C)C)c1 (centres undefined) | 1.1 | -20 | i | i | i | i | / | / | /
CCOC(=O)C1=C(c2ccccc2)NC(=O)NC1c1ccc(OC)cc1 (centres undefined) | 0.31 | 0 | i | i | i | i | / | / | /
O=C(CSCc1ccc(Cl)cc1)Nc1ccccc1O | 0.11 | -8 | i | i | i | i | / | / | /
CC(=O)Nc1nnc(SCC(=O)Nc2nc(C)cs2)s1 | -0.82 | -9 | i | i | i | i | / | / | /
C=CCn1cnc2scc(-c3ccc(C)c(C)c3)c2c1=O | -1 | -4 | i | i | i | i | i | i | i
COc1ccc(C(=O)OC(C(=O)c2ccc(C)cc2)c2ccccc2)cc1 (centres undefined) | -0.92 | -11 | -15* | i | i | i | 65%* | i | 32%*
COc1ccc(NC(=O)CN(C)C(=O)c2cn(-c3ccccc3)nc2-c2cccnc2)cc1 | -2.1 | -4 | i | i | i | i | / | / | /
SMILES | Kir21 block | hERG rescue | KCNK9 inh | KCNQ1 act | KCNQ1 block | KCNK3 block | KCNK9 block conf | Kir2-1 spec | HEK293 Tl ctr
Cc1cccnc1NC(=O)c1ccc2c(c1)NC(=O)C(C)S2 (centres undefined) | 1.3 | -7 | i | i | i | i | / | / | /
C=CCC1(CC=C)CCCN1C(=O)c1cc(COc2cccc(C(F)(F)F)c2)on1 | -1.1 | -12 | i | i | i | i | i | i | i
O=[N+]([O-])c1ccccc1/C=N\N1CCN(c2ccccc2)CC1 | 0.1 | -14 | i | i | i | i | / | / | /
CCCc1nc(N2CCOCC2)c(C#N)c2c1CCCC2 | -1.9 | -9 | i | i | i | i | / | / | /
O=C1CC(=O)N(CCc2ccccc2)C(=O)N1CCc1ccccc1 | 1.4 | -12 | i | i | i | i | i | i | i
Cc1ccc2[nH]c(C)c(/C=C/c3cc[n+](C)cc3)c2c1 | -12 | -30 | -8.1* | i | i | i | 76%* | 56%* | 75%*
Cc1nn(CC2CC2)c(=O)n1-c1ccc(Oc2ccccc2)cc1 | -0.5 | -3 | i | i | i | i | i | i | i
O=C(CCC1CCCC1)Nc1cccn(Cc2ccccc2Br)c1=O | 0.33 | -9 | i | i | i | i | i | i | 26%*
N/C(Cc1ccc([N+](=O)[O-])cc1)=N\OC(=O)COc1cccc2ccccc12 | -0.49 | -9 | -8.3* | i | i | i | i | i | 37%*
CCOC(=O)c1c(-c2cccc([N+](=O)[O-])c2)csc1NC(=O)C1CC1 | -0.76 | -8 | -8.3* | i | i | i | 24%* | i | 24%*
COc1ccc(C(=O)C(OC(=O)c2ccccc2Cl)c2ccccc2)cc1 (centres undefined) | 0.45 | -10 | -8.1* | i | i | i | 60%* | i | 24%*
CCOc1ccc(C(=O)c2cnc3ccccc3c2N2CCN(CC)CC2)cc1 | -1.1 | -16 | i | i | i | i | / | / | /
Cc1cccc(NC(=O)CSc2n[nH]c(-c3cccnc3)n2)c1 | -1.1 | -3 | i | i | i | i | / | / | /
